The values below come from ChEMBL document CHEMBL4024802, “3-((R)-4-(((R)-6-(2-Bromo-4-fluorophenyl)-5-(ethoxycarbonyl)-2-(thiazol-2-yl)-3,6-dihydropyrimidin-4-yl)methyl)morpholin-2-yl)propanoic Acid (HEC72702), a Novel Hepatitis B Virus Capsid Inhibitor Based on Clinical Candidate GLS4” (J Med Chem, 2018).

As usually defined, the AUC(0-t) is exposure summed from dosing to a finite time, without extrapolation to infinity. Higher therefore signals high exposure. The term clearance denotes a measure of how efficiently the substance is removed, as volume per time. A low value points to a low capacity for elimination. A word on the Cmax: it is the highest concentration seen after dosing. The half-life is the time in which the quantity being followed falls by half.

Data set [1] in a line: Intrinsic clearance in human liver microsomes at 1 uM preincubated for 10 mins followed by NADPH addition measured up to 60 mins by LC-MS/MS analysis. Format: ADME, microsome. Particulars: read-out: CLH. On the technique in general: Microsomes from liver hold many membrane-bound enzymes, among them those of drug oxidation.
Data set [2] is described as follows: Intrinsic clearance in mouse liver microsomes at 1 uM preincubated for 10 mins followed by NADPH addition measured up to 60 mins by LC-MS/MS analysis. It counts as ADME, microsome. The conditions noted are these: read-out: CLH.
The nature of data set [3]: (§1) Intrinsic clearance in dog liver microsomes at 1 uM preincubated for 10 mins followed by NADPH addition measured up to 60 mins by LC-MS/MS analysis. Format: ADME, Canis lupus familiaris, microsome. Particulars: liver microsomes, read-out: CLH.
Data set [4] is described as follows: AUC (0 to 24 hrs) in Sprague-Dawley rat at 2 mg/kg, iv administered as single dose by LC-MS/MS analysis. It counts as ADME, organism-based. Also noted: dose 2 mg/kg, time < 24 hr, route intravenous. The conditions noted are these: in vivo. In a few lines: (§2)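 Male Sprague−Dawley rats (6−7 weeks, 190−240 g), fasted overnight with food returned 4 h post-dose; 3 rats iv, 3 po; vehicle 5% DMSO, 5% solutol, 90% saline. Heparinized plasma frozen at −80 °C, analysed by LC-MS/MS; noncompartmental PK parameters, BLQ values excluded.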

The nature of data set [5]: AUC (0 to 24 hrs) in Sprague-Dawley rat at 5 mg/kg, po administered as single dose by LC-MS/MS analysis. It counts as ADME, organism-based. The arrangement: time < 24 hr, dose 5 mg/kg, route oral. The conditions noted are these: in vivo. In a few lines: as §2
Data set [6] in a line: Clearance in Sprague-Dawley rat at 2 mg/kg, iv administered as single dose by LC-MS/MS analysis. Format: ADME, organism-based. The conditions noted are these: in vivo. Summed up: as §2
Data set [7] is described as follows: Volume of distribution at steady state in Sprague-Dawley rat at 2 mg/kg, iv administered as single dose by LC-MS/MS analysis. It counts as ADME, organism-based. Particulars: in vivo, read-out: Vdss. Summed up:
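Male Sprague−Dawley rats (6−7 weeks, 190−240 g) were fasted overnight, with food returned 4 h post-dose and n = 3 in the iv group. A single dose was given in 5% DMSO, 5% solutol and 90% saline. Heparinized plasma was separated at 4 °C and frozen at −80 °C. Concentrations were measured by LC-MS/MS, with parameters from noncompartmental analysis and BLQs excluded.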

A short description of data set [8]: Oral bioavailability in Sprague-Dawley rat at 5 mg/kg administered as single dose by LC-MS/MS analysis. Format: ADME, organism-based. The conditions noted are these: in vivo. Summed up:
as §2

The subject of the next data set is Liver. Described as §1. Particulars: microsomes, 1 h, 1 µM. It counts as ADME, Canis lupus familiaris, microsome.
Data set [9] in a line: AUC (0 to 24 hrs) in Beagle dog at 2 mg/kg, iv administered as single dose by LC-MS/MS analysis. It counts as ADME, organism-based, Canis lupus familiaris. The arrangement: dose 2 mg/kg, time < 24 hr, route intravenous. Particulars: in vivo. Summed up:
(§3)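 Beagle dogs, 7−9 months, 8−12 kg, non-naive, fasted overnight; 3 dogs per iv or po group; dosed in 5% DMSO/5% solutol/90% saline. Serial blood into sodium heparin, plasma separated at 4 °C, stored −80 °C; LC-MS/MS quantitation; noncompartmental analysis, BLQs omitted.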

The nature of data set [10]: AUC (0 to 24 hrs) in Beagle dog at 5 mg/kg, po administered as single dose by LC-MS/MS analysis. Format: ADME, organism-based, Canis lupus familiaris. The arrangement: time < 24 hr, dose 5 mg/kg, route oral. Particulars: in vivo. Summed up: as §3
The nature of data set [11]: Cmax in Beagle dog at 2 mg/kg, iv administered as single dose by LC-MS/MS analysis. Format: ADME, organism-based, Canis lupus familiaris. The arrangement: dose 2 mg/kg, route intravenous. Particulars: in vivo. In a few lines:
as §3

Data set [12] can be described thus: Cmax in Beagle dog at 5 mg/kg, po administered as single dose by LC-MS/MS analysis. Format: ADME, organism-based, Canis lupus familiaris. Also noted: dose 5 mg/kg, route oral. Particulars: in vivo. Summed up: as §3
Data set [13] is described as follows: Plasma concentration in Beagle dog at 2 mg/kg, iv administered as single dose after 24 hrs by LC-MS/MS analysis. It counts as ADME, organism-based, Canis lupus familiaris. In a few lines:
as §3

A short description of data set [14]: Plasma concentration in Beagle dog at 5 mg/kg, po administered as single dose after 24 hrs by LC-MS/MS analysis. It counts as ADME, organism-based, Canis lupus familiaris. In a few lines: as §3
Data set [15] in a line: Volume of distribution at steady state in Beagle dog at 2 mg/kg, iv administered as single dose by LC-MS/MS analysis. It counts as ADME, organism-based, Canis lupus familiaris. The conditions noted are these: in vivo, read-out: Vdss. Summed up:
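Non-naive beagle dogs (7−9 months, 8−12 kg) were fasted overnight, with 3 animals in the iv group. Compound was given as a single dose in 5% DMSO, 5% solutol and 90% saline. Plasma was taken from heparinized blood at each time point and stored at −80 °C. Levels were measured by LC-MS/MS, with noncompartmental analysis and BLQ values omitted.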

Data set [16] is described as follows: Clearance in Beagle dog at 2 mg/kg, iv administered as single dose by LC-MS/MS analysis. Format: ADME, organism-based, Canis lupus familiaris. The conditions noted are these: in vivo. Summed up:
as §3

The nature of data set [17]: Half life in Beagle dog at 2 mg/kg, iv administered as single dose by LC-MS/MS analysis. It counts as ADME, organism-based, Canis lupus familiaris. The conditions noted are these: in vivo.
A short description of data set [18]: Oral bioavailability in Beagle dog at 5 mg/kg administered as single dose by LC-MS/MS analysis. Format: ADME, organism-based, Canis lupus familiaris. The conditions noted are these: in vivo.
The nature of data set [19]: Plasma concentration in Balb/c mouse at 12.5 mg/kg, po bid after 24 hrs by LC-MS/MS analysis. It counts as ADME, organism-based.
A short description of data set [20]: Drug uptake in Balb/c mouse liver at 12.5 mg/kg, po bid after 24 hrs by LC-MS/MS analysis. Particulars: read-out: Drug uptake. Format: ADME, organism-based.

For `CCOC(=O)C1=C(CN2CC(F)(F)C[C@@H]2CCC(=O)O)NC(c2nccs2)=N[C@H]1c1ccc(F)cc1Br`, the CLint scaled at 1 µM amounted to 21 mL/min/kg in data set [1], 362 mL/min/kg in [2] and 55 mL/min/kg in data set [3]. Moreover, the AUC(0-t) at 24 h stood at 965 ng·h/mL in data set [4] and 999 ng·h/mL in data set [5]. Besides, in data set [6], the clearance turned out to be 34.4 mL/min/kg. Further, the Vd in data set [7] was determined as 0.77 L/kg. Also, the bioavailability in data set [8] worked out at 41.3%.

Regarding `CCOC(=O)C1=C(CN2CCOC[C@@H]2CCC(=O)O)NC(c2nccs2)=N[C@H]1c1ccc(F)cc1Br`, the CLint scaled at 1 µM in [1] turned out to be 23 mL/min/kg; in [2] it was 316 mL/min/kg; in data set [3] it was 46 mL/min/kg. In addition, the AUC(0-t) at 24 h in data set [4] came out at 423 ng·h/mL; in data set [5], 572 ng·h/mL. This compound also displayed a clearance in [6] of 78.7 mL/min/kg. The Vd in [7] amounted to 1.53 L/kg. The bioavailability in [8] was 54%.

Consider `CCOC(=O)C1=C(CN2CCO[C@H](C)[C@H]2C(=O)O)NC(c2nccs2)=N[C@H]1c1ccc(F)cc1Br`, for which the CLint scaled at 1 µM in data set [1] was determined as 5 mL/min/kg; in data set [2], 89 mL/min/kg. Moreover, the CLH entry in the data set on Liver is listed as “Stable”. Besides, the AUC(0-t) at 24 h turned out to be 1610 ng·h/mL in [4] and 1750 ng·h/mL in data set [5]. Besides, the clearance in data set [6] was found to be 20.6 mL/min/kg. Further, the Vd in data set [7] was 0.37 L/kg. The bioavailability in data set [8] was determined as 44.5%.

On to `CCOC(=O)C1=C(CN2CCOCC2)NC(c2nccs2)=NC1c1ccc(F)cc1Br` (centres undefined), for which the CLint scaled at 1 µM was 20 mL/min/kg in [1] and 485 mL/min/kg in [2]. Further, the AUC(0-t) at 24 h in data set [4] is 405 ng·h/mL; in data set [5], 90 ng·h/mL; in data set [9] it was 1470 ng·h/mL; in data set [10], 1010 ng·h/mL. Also, the figures for the clearance in data set [6] and in data set [16] were 82.2 mL/min/kg and 16.6 mL/min/kg, respectively. The Vd in data set [7] worked out at 4.85 L/kg; in data set [15], 15.8 L/kg. Besides, in [8], the bioavailability is 8.9%. Further, the Cmax in [11] was found to be 1420 ng/mL; in [12], 391 ng/mL. Besides, the concentration at 24 h in data set [13] amounted to 15 ng/mL; in data set [14], 9 ng/mL.

Regarding `CCOC(=O)C1=C(CN2CCOC[C@H]2C(=O)O)NC(c2nccs2)=N[C@H]1c1ccc(F)cc1Br`, the values for the CLint scaled at 1 µM in data set [1], in data set [2] and in data set [3] were 7 mL/min/kg, 377 mL/min/kg and 29 mL/min/kg, respectively. Further, the exposure AUC(0-t) at 24 h in [4] stood at 948 ng·h/mL; in data set [5] it was 548 ng·h/mL. In data set [6], this compound had a clearance of 34.9 mL/min/kg. For the same compound, the Vd in data set [7] was determined as 0.4 L/kg. Further, in data set [8], the bioavailability amounted to 23.1%.

`CCOC(=O)C1=C(CN2CCO[C@H](CCC(=O)O)C2)NC(c2nccs2)=N[C@H]1c1ccc(F)cc1Br`: the values for the CLint scaled at 1 µM in data set [1], in data set [2] and in [3] were 18 mL/min/kg, 385 mL/min/kg and 14 mL/min/kg, respectively. Besides, the area under the curve AUC(0-t) at 24 h in data set [4] stood at 4110 ng·h/mL; in [5], 4900 ng·h/mL; in data set [9], 16500 ng·h/mL; in data set [10], 47900 ng·h/mL. Further, the clearance turned out to be 8.11 mL/min/kg in data set [6] and 1.93 mL/min/kg in [16]. Also, the Vd turned out to be 0.41 L/kg in data set [7] and 0.76 L/kg in data set [15]. In addition, the bioavailability in data set [8] came to 47.7%; in [18] it was 114%. This compound also displayed a Cmax in data set [11] of 2050 ng/mL. Moreover, the concentration at 24 h worked out at 47 ng/mL in data set [13], 232 ng/mL in data set [14], 849 ng/mL in data set [19] and 361 ng/g in data set [20]. The half-life in data set [17] is 5.71 h.

On to `CCOC(=O)C1=C(CN2CCO[C@@H](CCC(=O)O)C2)NC(c2nccs2)=N[C@H]1c1ccc(F)cc1Br`, for which the figures for the CLint scaled at 1 µM in data set [1], in data set [2] and in data set [3] were 21 mL/min/kg, 281 mL/min/kg and 11 mL/min/kg, respectively. The AUC(0-t) at 24 h in [4] is 430 ng·h/mL; in data set [5], 436 ng·h/mL. In [6], this compound displayed a clearance of 77.3 mL/min/kg. In addition, in data set [7], the Vd was 1.24 L/kg. For the same compound, the bioavailability in data set [8] stood at 41%.
